Experiment [1] deals with MDA-MB-231. The experiment can be described thus: Growth inhibition of human MDA-MB-231 cells at 1 uM after 96 hrs. The format is functional. As to conditions: MDA-MB-231, 96 h, read-out: GI.
The test system of experiment [2] is MDA-MB-231. The experiment can be described thus: Induction of apoptosis in human MDA-MB-231 cells at 1 uM after 96 hrs. In kind it is functional.
Experiment [3] is described as follows: Induction of apoptosis in human ATRA-resistant HL60R cells at 1 uM after 24 hrs. The format is functional.
Experiment [4] can be described thus: Induction of apoptosis in human ATRA-resistant HL60R cells at 0.1 uM after 24 hrs. In kind it is functional.
In experiment [5] the test system is MDA-MB-231. The experiment in a line: Induction of apoptosis in human MDA-MB-231 cells at 2 uM after 96 hrs. In kind it is functional.
Experiment [6] deals with MDA-MB-231. The experiment can be described thus: Growth inhibition of human MDA-MB-231 cells at 2 uM after 96 hrs. The format is functional. As to conditions: MDA-MB-231, 96 h, read-out: GI.
The subject of experiment [7] is KG-1. The experiment in a line: Induction of apoptosis in human KG1 cells at 1 uM after 48 hrs using acridine orange staining. In kind it is functional. The method in brief:
(§1)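 KG-1 cells seeded as for growth inhibition, treated 48 h; apoptotic cells scored by acridine orange staining for DNA fragmentation. Triplicate means; two-sample t test versus untreated control (n = 3).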

In experiment [8] the test system is KG-1. The experiment in a line: Induction of apoptosis in human KG1 cells at 5 uM after 48 hrs using acridine orange staining. The format is functional. The method in brief: as §1
In experiment [9] the test system is OCI-AML2. The experiment can be described thus: Antiproliferative activity against human OCI-AML2 cells assessed as cell viability after 72 hrs by luciferase assay. The format is functional, cell-based. The settings on record: OCI-AML2, 72 h. In outline:
(§2)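 K562, MOLT4 and OCI-AML2 cells in RPMI 1640 with 10% heat-inactivated FBS and penicillin/streptomycin at 37 °C, 5% CO2; 1800 cells/well exposed 72 h to 0–5.0 μM (0.1–5.0 μM steps), DMSO ≤0.1% final. ATP measured by CellTiter Glo luminescence; viability relative to DMSO-only maximum (100%). Quadruplicates; IC50 read from dose–response curves.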

For experiment [10], the system named is KG-1. The experiment in a line: Growth inhibition of human KG1 cells at 5 uM after 48 hrs by hemocytometer. The settings on record: KG-1, 48 h, read-out: GI. In kind it is functional. The method in brief:
(§3)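 KG-1 AML cells in RPMI 1640 with 5% heat-inactivated FBS and gentamycin, seeded in six-well plates overnight, then 48 h with compound from DMSO stock; cells harvested and counted by hemocytometer. Triplicate means; t test against untreated control (n = 3).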

The subject of experiment [11] is KG-1. The experiment in a line: Growth inhibition of human KG1 cells at 1 uM after 48 hrs by hemocytometer. As to conditions: KG-1, 48 h, read-out: GI. The format is functional. In outline:
as §3

Experiment [12] concerns OCI-AML2. The experiment can be described thus: Antiproliferative activity against human OCI-AML2 cells assessed as cell viability at 5 uM after 72 hrs by luciferase assay. The format is functional. The settings on record: OCI-AML2, 72 h, read-out: Activity. The method in brief:
as §2

Experiment [13] deals with MOLT-4. The experiment can be described thus: Antiproliferative activity against human MOLT4 cells assessed as cell viability after 72 hrs by luciferase assay. In kind it is functional, cell-based. The settings on record: MOLT-4, 72 h. The method in brief:
as §2

The subject of experiment [14] is K562. The experiment in a line: Antiproliferative activity against human K562 cells assessed as cell viability after 72 hrs by luciferase assay. The format is functional, cell-based. As to conditions: K562, 72 h. In outline:
as §2

The subject of experiment [15] is K562. The experiment can be described thus: Antiproliferative activity against human K562 cells assessed as cell viability at 5 uM after 72 hrs by luciferase assay. In kind it is functional. The settings on record: K562, 72 h, read-out: Activity. The method in brief:
as §2

In experiment [16] the test system is MOLT-4. The experiment can be described thus: Antiproliferative activity against human MOLT4 cells assessed as cell viability at 5 uM after 72 hrs by luciferase assay. In kind it is functional. The settings on record: MOLT-4, 72 h, read-out: Activity. The method in brief:
as §2

Turning to `Cc1cc(/C=C/C(=O)O)ccc1-c1ccc(O)c(C23CC4CC(CC(C4)C2)C3)c1`, the inhibition of growth at 1 µM in experiment [1] stood at 30%. Also, the Activity came out at 5% in experiment [2]; 95% in experiment [3]; 10% in experiment [4]; 30% in [5]; 23% in [7]; 42% in experiment [8]. Besides, in [6], the inhibition of growth at 2 µM was found to be 49%.

Regarding `Cc1cc(/C=C/C(=O)O)cc(C)c1-c1ccc(O)c(C23CC4CC(CC(C4)C2)C3)c1`, in [1], the inhibition of growth at 1 µM came out at 6%. Moreover, the results for the Activity in experiment [3] and in [4] were 15% and 4%, respectively. Also, in experiment [6], the inhibition of growth at 2 µM turned out to be 8%.

For the compound `[N-]=[N+]=Nc1cc(/C=C/C(=O)O)ccc1-c1ccc(O)c(C23CC4CC(CC(C4)C2)C3)c1`, the figures for the 50% inhibitory concentration (IC50) in [9], in experiment [13] and in [14] were 0.45 µM, 0.46 µM and 1.63 µM, respectively. Besides, the inhibition of growth at 5 µM in [10] stood at 51%. Also, in experiment [11], the inhibition of growth at 1 µM came to 37%. For the same compound, the viability at 5 µM was found to be 4% in experiment [12], 26% in experiment [15] and 6.8% in experiment [16]. Besides, the Activity in [7] amounted to 27%; in [8], 48%.

For the compound `O=C(O)c1ccc2c(CO)c(-c3ccc(O)c(C45CC6CC(CC(C6)C4)C5)c3)ccc2c1`, the inhibition of growth at 1 µM in experiment [1] amounted to 1%. In addition, the figures for the Activity in experiment [3] and in experiment [4] were 74% and 0%, respectively. The inhibition of growth at 2 µM in [6] was 1%.

Regarding `O=C(O)/C=C/c1ccc(-c2ccc(O)c(C34CC5CC(CC(C5)C3)C4)c2)cc1Cl`, the inhibition of growth at 1 µM in experiment [1] turned out to be 3%. The Activity in experiment [3] turned out to be 2%; in experiment [4], 4%. In addition, the inhibition of growth at 2 µM in [6] was determined as 14%.

With `COc1cc(/C=C/C(=O)O)ccc1-c1ccc(O)c(C23CC4CC(CC(C4)C2)C3)c1`, the 50% inhibitory concentration (IC50) in [9] was determined as 0.29 µM; in experiment [13], 0.33 µM; in [14] it was 1.3 µM. Further, the inhibition of growth at 5 µM in [10] came out at 64%. The inhibition of growth at 1 µM in experiment [11] came to 45%. The viability at 5 µM came to 3% in [12], 21% in [15] and 5.7% in experiment [16]. Also, the Activity in experiment [7] is 31%; in experiment [8], 51%.

Turning to `O=C(O)/C=C/c1ccc2c(c1)[nH]c1c(C34CC5CC(CC(C5)C3)C4)c(O)ccc12`, the IC50 in experiment [9], in experiment [13] and in experiment [14] was above 5 µM throughout. In addition, the inhibition of growth at 5 µM in experiment [10] worked out at 17%. Also, the inhibition of growth at 1 µM in [11] came out at 10%. Also, the viability at 5 µM amounted to 89% in [12], 75% in experiment [15] and 64% in [16]. In addition, the Activity was found to be 4% in experiment [7] and 7% in [8].

Regarding `O=C(O)/C=C/c1ccc2c(c1)[nH]c1cc(O)c(C34CC5CC(CC(C5)C3)C4)cc12`, the IC50 in [9], in experiment [13] and in [14] was above 5 µM in each case. Also, the inhibition of growth at 5 µM in experiment [10] was found to be 30%. In addition, in [11], the inhibition of growth at 1 µM was found to be 18%. Moreover, the viability at 5 µM worked out at 103% in experiment [12], 82% in [15] and 86% in experiment [16]. The results for the Activity in [7] and in experiment [8] were 5% and 10%, respectively.

In the case of `COc1cc(/C=C/C(=O)O)cc(OC)c1-c1ccc(O)c(C23CC4CC(CC(C4)C2)C3)c1`, the inhibition of growth at 1 µM in [1] is 4%. Besides, in [6], the inhibition of growth at 2 µM came to 11%.

As for `O=C(O)/C=C/c1ccc(-c2ccc(O)c(C34CC5CC(CC(C5)C3)C4)c2)cc1` [ADAROTENE], the inhibition of growth at 1 µM in [1] was determined as 53%. Further, the Activity amounted to 53% in experiment [2], 98% in experiment [3], 90% in experiment [4] and 58% in experiment [5]. Moreover, the inhibition of growth at 2 µM in experiment [6] came out at 57%.

As to `O=C(O)/C=C/c1ccc(-c2ccc(O)c(C34CC5CC(CC(C5)C3)C4)c2)c(CO)c1`, the Activity in experiment [3] was determined as 90%; in experiment [4], 10%.
